≈ marks a conversion by molar mass, not a printed value. Calls of active or inactive are those of the source. The rule behind the calls is not given here.
What was measured:
Escherichia coli = test: Antibacterial activity against Escherichia coli ATCC 23722 after 36 hrs visualized by MTT staining by broth macrodilution assay; type: functional; settings: ATCC 23722, 36 h
How it was run: (§1)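 Broth macrodilution adapted from NCCLS. E. coli and B. subtilis grown in Mueller-Hinton broth; M. smegmatis in Middlebrook 7H9 with 0.2% glycerol and ADC enrichment. Inocula were set to a 0.5 McFarland standard, giving a final density of 5.0 · 10⁵ cfu/mL. Incubated at 37 °C for 36 h and the MIC recorded.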

Bacillus subtilis = test: Antibacterial activity against Bacillus subtilis ATCC 6633 after 36 hrs visualized by MTT staining by broth macrodilution assay; type: functional; settings: ATCC 6633, 36 h; how it was run: as §1
[1] = target: Diacylglycerol acyltransferase/mycolyltransferase Ag85C (Mycobacterium tuberculosis) (UniProt P9WQN9); test: Inhibition of mycolyltransferase activity of Mycobacterium tuberculosis antigen 85C at 1 to 20 mM by UV-visible absorption spectroscopy
Diacylglycerol acyltransferase/mycolyltransferase Ag85C (Mycobacterium tuberculosis), sequence (P9WQN9 whole entry): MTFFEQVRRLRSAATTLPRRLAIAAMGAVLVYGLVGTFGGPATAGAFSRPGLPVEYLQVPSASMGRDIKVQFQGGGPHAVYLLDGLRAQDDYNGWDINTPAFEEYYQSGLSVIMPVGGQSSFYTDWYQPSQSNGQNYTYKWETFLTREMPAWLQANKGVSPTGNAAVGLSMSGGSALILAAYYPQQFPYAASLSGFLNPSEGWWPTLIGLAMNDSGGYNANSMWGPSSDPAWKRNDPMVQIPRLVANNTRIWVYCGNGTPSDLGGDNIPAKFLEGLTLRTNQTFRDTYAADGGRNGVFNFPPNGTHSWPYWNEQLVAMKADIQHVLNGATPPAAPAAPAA
How it was run: (§2)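 Purified ag85C (M. tuberculosis) in 10 mM Tris–HCl pH 7.5, 2 mM EDTA, 1 mM DTT, added to start the reaction. The mix holds sodium phosphate buffer, β-glucosidase, dextrose and the glucose-based p-nitrophenyl substrate analogue (stock 0.1–2.5 mM, in 10% v/v DMSO); test compound is added in DMSO. The coupled release of p-nitrophenolate is read at 405 nm every 20 s for 1 h, and activity is compared by the slopes.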

[2] = system: Mycolicibacterium smegmatis; test: Antibacterial activity against Mycobacterium smegmatis ATCC 14468 assessed as inhibition zone diameter at 20 mg/mL after 24 hrs by Kirby-Bauer disk diffusion assay; type: functional; settings: for zone of inhibition at 20000 µg/mL: ATCC 14468, 24 h, read-out: IZ
How it was run: (§3)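 Disk diffusion adapted from NCCLS. M. smegmatis was pre-grown about 24 h in 7H9 with 0.2% glycerol and ADC at 37.5 °C and 160 rpm, to OD₆₀₀ 0.27. It was swabbed onto Lennox or 7H10 agar with 0.5% glycerol and OADC. DMSO solutions (20 or 10 mg/mL) or control went onto 6 mm paper disks. Plates were incubated at 37 °C for 24 h, rechecked at day 6, and zone diameters measured in mm by ruler.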

[3] = system: Mycolicibacterium smegmatis; test: Antibacterial activity against Mycobacterium smegmatis ATCC 14468 after 36 hrs visualized by MTT staining by broth macrodilution assay; type: functional; settings: ATCC 14468, 36 h; how it was run: as §1
[4] = system: Mycolicibacterium smegmatis; test: Antibacterial activity against Mycobacterium smegmatis ATCC 14468 assessed as inhibition zone diameter at 10 mg/mL after 24 hrs by Kirby-Bauer disk diffusion assay; type: functional; settings: for zone of inhibition at 10000 µg/mL: ATCC 14468, 24 h, read-out: IZ; how it was run: as §3
[5] = target: Diacylglycerol acyltransferase/mycolyltransferase Ag85C (Mycobacterium tuberculosis) (UniProt P9WQN9); test: Inhibition of mycolyltransferase activity of Mycobacterium tuberculosis antigen 85C by UV-visible absorption spectroscopy; how it was run: as §2

Compound	MIC (Escherichia coli) [µg/mL]	MIC (Bacillus subtilis) [µg/mL]	Activity [1]	Activity [2]	MIC [3] [µg/mL]	Activity [4]	zone of inhibition at 20000 µg/mL [2] [mm]	Activity [5]	zone of inhibition at 10000 µg/mL [4] [mm]
CCCCSC[C@H]1O[C@@H](OC)[C@@H](O)[C@@H]1O	> 1020	> 1020	inactive	inactive	> 1020	inactive			
CCCCCCCCSC[C@H]1O[C@@H](OC)[C@@H](O)[C@@H]1O	> 1020	512 (≈ 1.75 mM)			512 (≈ 1.75 mM)		13.5	Active	7.5
CCCCCCSC[C@H]1O[C@H](OC)[C@@H](O)[C@@H]1O	> 1020	> 1020		inactive	1020 (≈ 3.87 mM)	inactive		Active	
CCCCCCSC[C@H]1O[C@@H](OC)[C@@H](O)[C@@H]1O	> 1020	> 1020		inactive	1020 (≈ 3.87 mM)	inactive		Active	
CCCCSC[C@H]1O[C@H](OC)[C@@H](O)[C@@H]1O	> 1020	> 1020		inactive	> 1020	inactive			
CCCCCCCCSC[C@H]1O[C@H](OC)[C@@H](O)[C@@H]1O	> 1020	128 (≈ 0.438 mM)			256 (≈ 0.875 mM)		17.5	Active	14.5
NNC(=O)c1ccncc1 [ISONIAZID]					2 (≈ 0.0146 mM)				
